Format in all cases: ADME, organism-based
In series [1] the test system is Rattus norvegicus. The series is described as follows: Effect of pretreatment with methylphenidate with a dose of 2 mg/kg (i.v.) on specific binding of [18F]ACF in rat brain cortex. The settings on record: in vivo, iv. Details: dose 2 mg/kg, route intravenous. In a few lines: (§1)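 Rats pretreated iv with drug (2 mg/kg) or saline 5 min before iv [18F]ACF (50 μCi). Sacrificed 1 h after tracer. Brain regions were dissected, weighed and counted, and % dose/g was calculated against a diluted initial dose. Drug-treated rats were compared with saline controls by ANOVA/Dunnett's test (p<0.05). Three rats per point, average ± SD.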

For series [2], the system named is Rattus norvegicus. The series can be described thus: Effect of pretreatment with nisoxatine with a dose of 2 mg/kg (i.v.) on specific binding of [18F]ACF in rat brain remainder. On the set-up: dose 2 mg/kg, route intravenous. The settings on record: in vivo, iv. A digest of the protocol:
as §1

For series [3], the species on record is Rattus norvegicus. The series can be described thus: Regional brain distribution of [18F]ACF radiolabeled compound in rat striatum after 30 min. The note with it: in vivo, 0.5 h. In a few lines:
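Rats, three per group, under ether anaesthesia, given 30 μCi no-carrier-added tracer in 0.2 mL saline into the femoral vein. They were killed at the stated time by cardiac excision under ether. Striatum and other brain regions were dissected, weighed and counted. %dose/g was calculated against counts of 1% of the injected dose, as mean ± SD of three rats.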

The species named for series [4] is Rattus norvegicus. The series is described as follows: Regional brain distribution of [18F]-ACF radiolabeled compound in rat hypothalamus after 120 min. The settings on record: in vivo, 2 h. In a few lines:
(§2)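 Rats (three per group) under ether anesthesia got 30 μCi tracer in 0.2 mL saline into the femoral vein and were killed by cardiac excision at the stated time. Cortex, striatum, hippocampus, cerebellum, hypothalamus and the rest of brain were dissected, weighed and gamma counted. %dose/g was taken against counts of a diluted initial dose. Regional ratios are each region's %dose/g over cerebellum's. Mean ± SD.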

Series [5] is filed under the species Rattus norvegicus. The series can be described thus: Organ distribution of [18F]-ACF radiolabeled compound in rat liver after 30 min. The note with it: in vivo, 0.5 h. In a few lines: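 Under ether anesthesia, 30 μCi no-carrier-added tracer in 0.2 mL saline injected into the femoral vein. Rats killed by cardiac excision at the stated time. Organs were removed, weighed and counted; % dose/organ was calculated against counts of a 1% initial-dose standard. Three rats per time, average ± SD.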

For series [6], the species on record is Rattus norvegicus. The series can be described thus: Regional brain distribution of [18F]-ACF radiolabeled compound in rat cerebellum after 2 min. The note with it: in vivo. A digest of the protocol: as §2
The species entered for series [7] is Rattus norvegicus. The series can be described thus: Regional brain distribution of [18F]ACF radiolabeled compound in rat cortex after 60 min. The settings on record: in vivo, 1 h. A digest of the protocol:
as §2

The species entered for series [8] is Rattus norvegicus. The series is described as follows: Organ distribution of [18F]ACF radiolabeled compound in rat blood after 30 min. The settings on record: in vivo, 0.5 h. A digest of the protocol:
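Rats, three per time point, under ether anesthesia; 30 μCi tracer in 0.2 mL saline injected into femoral vein. Sacrificed by cardiac excision under ether at 2, 30, 60, 120 or 240 min. Organs removed, weighed and counted; % dose/organ calculated against counts of 1% of initial dose counted at the same time. Average of three rats ± SD.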

The species entered for series [9] is Rattus norvegicus. The series can be described thus: Regional brain distribution of [18F]ACF radiolabeled compound in rat hippocampus after 2 min. The note with it: in vivo. A digest of the protocol: as §2
Series [10] is filed under the species Rattus norvegicus. The series can be described thus: Ratio of regional brain distribution of [18F]ACF radiolabeled compound in rat cortex to that of cerebellum after 30 min. The note with it: in vivo, 0.5 h. In a few lines:
as §2

Series [11] has as its system Rattus norvegicus. The series can be described thus: Ratio of effect of pretreatment with nisoxatine with a dose of 2 mg/kg (i.v.) on specific binding of [18F]ACF in rat brain cortex to that of cerebellum. Details: dose 2 mg/kg, route intravenous. The settings on record: in vivo, iv. A digest of the protocol: (§3)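 Rats (three per point) pretreated iv with competing drug at 2 mg/kg or saline (control) 5 min before iv [18F]ACF (50 μCi). At 1 h post tracer, brain regions (cortex, striatum, hippocampus, cerebellum, hypothalamus, remainder) dissected, weighed, counted as % dose/g and expressed as ratio to cerebellum. Average ± SD; ANOVA with Dunnett's test vs saline controls, p < 0.05.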

Series [12] has as its system Rattus norvegicus. The series is described as follows: Ratio of effect of pretreatment with nisoxatine with a dose of 2 mg/kg (i.v.) on specific binding of [18F]ACF in rat brain remainder to that of cerebellum. Details: dose 2 mg/kg, route intravenous. The settings on record: in vivo, iv. In a few lines: as §3
The species entered for series [13] is Rattus norvegicus. The series is described as follows: Regional brain distribution of [18F]ACF radiolabeled compound in rat hippocampus after 60 min. The settings on record: in vivo, 1 h. A digest of the protocol:
as §2

The structures appear in SMILES notation.

For the compound `CN(C)Cc1ccccc1Sc1cc(F)c(Cl)cc1N`, the Dose/g was 0.35% with Rattus norvegicus [1]; 0.41% in the series with Rattus norvegicus [2]; 0.76% in the series filed under Rattus norvegicus [3]; 0.17% in the series listed under Rattus norvegicus [4]; 15.2 % dose/organ in the series filed under Rattus norvegicus [5]; 1.33% in the series filed under Rattus norvegicus [6]. In addition, the Dose/g in the series listed under Rattus norvegicus [7] worked out at 0.33%; in the series filed under Rattus norvegicus [8] it was 4.52 % dose/organ; in the series filed under Rattus norvegicus [9], 1.6%; in the series listed under Rattus norvegicus [13] it was 0.45%. Besides, the Ratio in the series listed under Rattus norvegicus [10] was 1.69; with Rattus norvegicus [11], 1.94; in the series with Rattus norvegicus [12], 2.17.

Source of the values: ChEMBL document CHEMBL1136006, “New PET imaging agent for the serotonin transporter: [(18)F]ACF (2-[(2-amino-4-chloro-5-fluorophenyl)thio]-N,N-dimethyl-benzenmethanamine)” (J Med Chem, 2002).
